Experimental data: ChEMBL document CHEMBL3286292, “Synthesis and antimicrobial activity of amine linked bis- and tris-heterocycles” (2014)

Columns and labels:
Type in all cases: functional
Staphylococcus aureus [1] = experiment: Bactericidal activity against Staphylococcus aureus after 24 hrs
Klebsiella pneumoniae [2] = experiment: Bactericidal activity against Klebsiella pneumoniae after 24 hrs
Klebsiella pneumoniae [3] = experiment: Antibacterial activity against Klebsiella pneumoniae assessed as growth inhibition at 100 ug/well after 24 hrs by agar well diffusion method; conditions: read-out: DIZ
Method in brief: (§1)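 Agar well diffusion on […] swabbed with a 24 h broth culture. Samples were dissolved in DMSO and loaded at three per-well amounts into 6 mm wells. Incubation was 37 °C for 24 h, then inhibition zone diameter was read in mm. DMSO served as the negative control. Runs were in duplicate and averaged.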

Staphylococcus aureus [4] = experiment: Antibacterial activity against Staphylococcus aureus assessed as growth inhibition at 50 ug/well after 24 hrs by agar well diffusion method; conditions: read-out: DIZ; method in brief: as §1
Staphylococcus aureus [5] = experiment: Antibacterial activity against Staphylococcus aureus assessed as growth inhibition at 100 ug/well after 24 hrs by agar well diffusion method; conditions: read-out: DIZ; method in brief: as §1
Bacillus subtilis [6] = experiment: Antibacterial activity against Bacillus subtilis assessed as growth inhibition at 100 ug/well after 24 hrs by agar well diffusion method; conditions: read-out: DIZ; method in brief: as §1
Klebsiella pneumoniae [7] = experiment: Antibacterial activity against Klebsiella pneumoniae assessed as growth inhibition after 24 hrs by broth dilution method
Method in brief: (§2)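 Tube broth dilution with fresh nutrient broth as diluent and a 24 h old bacterial culture. Compound dilutions were added to the tubes, which were incubated at 37 °C for 24 h. Solvent control without sample was run in parallel. MIC was the lowest concentration showing no visible turbidity.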

Pseudomonas aeruginosa [8] = experiment: Bactericidal activity against Pseudomonas aeruginosa after 24 hrs
Pseudomonas aeruginosa [9] = experiment: Antibacterial activity against Pseudomonas aeruginosa assessed as growth inhibition at 25 ug/well after 24 hrs by agar well diffusion method; conditions: read-out: DIZ; method in brief: as §1
Pseudomonas aeruginosa [10] = experiment: Antibacterial activity against Pseudomonas aeruginosa assessed as growth inhibition at 100 ug/well after 24 hrs by agar well diffusion method; conditions: read-out: DIZ; method in brief: as §1
Bacillus subtilis [11] = experiment: Bactericidal activity against Bacillus subtilis after 24 hrs
Bacillus subtilis [12] = experiment: Antibacterial activity against Bacillus subtilis assessed as growth inhibition at 25 ug/well after 24 hrs by agar well diffusion method; conditions: read-out: DIZ; method in brief: as §1
Aspergillus niger [13] = experiment: Antifungal activity against Aspergillus niger assessed as inhibition of spore germination at 25 ug/well after 48 hrs by agar well diffusion method; conditions: read-out: DIZ
Method in brief: (§3)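 Well diffusion using 6 mm bored wells loaded with DMSO solutions at three per-well amounts, with a DMSO negative control. Plates were held at 28 °C for 48 h, then zone of inhibition diameter was measured in mm. Runs were in duplicate and averaged.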

Klebsiella pneumoniae [14] = experiment: Antibacterial activity against Klebsiella pneumoniae assessed as growth inhibition at 25 ug/well after 24 hrs by agar well diffusion method; conditions: read-out: DIZ; method in brief: as §1
Penicillium chrysogenum [15] = experiment: Antifungal activity against Penicillium chrysogenum assessed as growth inhibition after 48 hrs by broth dilution method
Method in brief: (§4)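 Tube broth dilution with nutrient broth as diluent. Compound dilutions were added to fungal cultures and incubated at 28 °C for 48 h. A solvent control without sample was included. MIC was the lowest concentration with no visible growth or turbidity.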

Aspergillus niger [16] = experiment: Antifungal activity against Aspergillus niger assessed as growth inhibition after 48 hrs by broth dilution method; method in brief: as §4
Bacillus subtilis [17] = experiment: Antibacterial activity against Bacillus subtilis assessed as growth inhibition at 50 ug/well after 24 hrs by agar well diffusion method; conditions: read-out: DIZ; method in brief: as §1
Aspergillus niger [18] = experiment: Antifungal activity against Aspergillus niger assessed as inhibition of spore germination at 50 ug/well after 48 hrs by agar well diffusion method; conditions: read-out: DIZ; method in brief: as §3
Staphylococcus aureus [19] = experiment: Antibacterial activity against Staphylococcus aureus assessed as growth inhibition at 25 ug/well after 24 hrs by agar well diffusion method; conditions: read-out: DIZ; method in brief: as §1
Bacillus subtilis [20] = experiment: Antibacterial activity against Bacillus subtilis assessed as growth inhibition after 24 hrs by broth dilution method; method in brief: as §2
Aspergillus niger [21] = experiment: Fungicidal activity against Aspergillus niger after 48 hrs
Staphylococcus aureus [22] = experiment: Antibacterial activity against Staphylococcus aureus assessed as growth inhibition after 24 hrs by broth dilution method; method in brief: as §2
Klebsiella pneumoniae [23] = experiment: Antibacterial activity against Klebsiella pneumoniae assessed as growth inhibition at 50 ug/well after 24 hrs by agar well diffusion method; conditions: read-out: DIZ; method in brief: as §1
Pseudomonas aeruginosa [24] = experiment: Antibacterial activity against Pseudomonas aeruginosa assessed as growth inhibition at 50 ug/well after 24 hrs by agar well diffusion method; conditions: read-out: DIZ; method in brief: as §1
Pseudomonas aeruginosa [25] = experiment: Antibacterial activity against Pseudomonas aeruginosa assessed as growth inhibition after 24 hrs by broth dilution method; method in brief: as §2
Penicillium chrysogenum [26] = experiment: Fungicidal activity against Penicillium chrysogenum after 48 hrs
Staphylococcus aureus [27] = experiment: Ratio of MBC to MIC for Staphylococcus aureus
Aspergillus niger [28] = experiment: Ratio of MFC to MIC for Aspergillus niger

Row | MIC (Klebsiella pneumoniae [7]) | MIC (Penicillium chrysogenum [15]) | MIC (Aspergillus niger [16]) | MIC (Bacillus subtilis [20]) | Structure (SMILES) | MBC (Staphylococcus aureus [1]) | MBC (Klebsiella pneumoniae [2]) | zone of inhibition at 100 µg/disc (Klebsiella pneumoniae [3]) | zone of inhibition at 50 µg/disc (Staphylococcus aureus [4]) | zone of inhibition at 100 µg/disc (Staphylococcus aureus [5]) | zone of inhibition at 100 µg/disc (Bacillus subtilis [6]) | MBC (Pseudomonas aeruginosa [8]) | zone of inhibition at 25 µg/disc (Pseudomonas aeruginosa [9]) | zone of inhibition at 100 µg/disc (Pseudomonas aeruginosa [10]) | MBC (Bacillus subtilis [11]) | zone of inhibition at 25 µg/disc (Bacillus subtilis [12]) | zone of inhibition at 25 µg/disc (Aspergillus niger [13]) | zone of inhibition at 25 µg/disc (Klebsiella pneumoniae [14]) | zone of inhibition at 50 µg/disc (Bacillus subtilis [17]) | zone of inhibition at 50 µg/disc (Aspergillus niger [18]) | zone of inhibition at 25 µg/disc (Staphylococcus aureus [19]) | also measured
1 | 50 µg | 50 µg | 25 µg | 50 µg | c1ccc(-c2csc(Nc3cc(-c4ccccc4)n(-c4nc(-c5ccccc5)cs4)n3)n2)cc1 | 50 µg | >200 µg | 35 mm | 31 mm | 32 mm | 28 mm | >200 µg | 17 mm | 21 mm | 200 µg | 25 mm | 25 mm | 30 mm | 26 mm | 28 mm | 29 mm | MFC (Aspergillus niger [21]): 100 µg; MIC (Staphylococcus aureus [22]): 12.5 µg; zone of inhibition at 50 µg/disc (Klebsiella pneumoniae [23]): 32 mm; zone of inhibition at 50 µg/disc (Pseudomonas aeruginosa [24]): 18 mm; MIC (Pseudomonas aeruginosa [25]): 50 µg; MFC (Penicillium chrysogenum [26]): 200 µg
2 | 50 µg | 25 µg | 6.25 µg | 50 µg | Clc1ccc(-c2c[nH]c(Nc3cc(-c4ccc(Cl)cc4)n(-c4nc(-c5ccc(Cl)cc5)cs4)n3)n2)cc1 | 12.5 µg | 200 µg | 38 mm | 33 mm | 35 mm | 30 mm | 200 µg | 18 mm | 23 mm | 200 µg | 27 mm | 33 mm | 32 mm | 29 mm | 36 mm | 32 mm | Ratio (Staphylococcus aureus [27]): 2; MFC (Aspergillus niger [21]): 12.5 µg; MIC (Staphylococcus aureus [22]): 6.25 µg; zone of inhibition at 50 µg/disc (Klebsiella pneumoniae [23]): 34 mm; zone of inhibition at 50 µg/disc (Pseudomonas aeruginosa [24]): 19 mm; MIC (Pseudomonas aeruginosa [25]): 50 µg; MFC (Penicillium chrysogenum [26]): 100 µg; Ratio (Aspergillus niger [28]): 2
3 | 50 µg | 25 µg | 12.5 µg | 50 µg | c1ccc(-c2c[nH]c(Nc3cc(-c4ccccc4)n(-c4nc(-c5ccccc5)cs4)n3)n2)cc1 | 50 µg | >200 µg | 33 mm | 28 mm | 30 mm | 27 mm | >200 µg | 15 mm | 20 mm | 200 µg | 24 mm | 32 mm | 28 mm | 26 mm | 34 mm | 27 mm | MFC (Aspergillus niger [21]): 100 µg; MIC (Staphylococcus aureus [22]): 12.5 µg; zone of inhibition at 50 µg/disc (Klebsiella pneumoniae [23]): 29 mm; zone of inhibition at 50 µg/disc (Pseudomonas aeruginosa [24]): 17 mm; MIC (Pseudomonas aeruginosa [25]): 50 µg; MFC (Penicillium chrysogenum [26]): 100 µg
4 | 25 µg | 50 µg | 12.5 µg | 25 µg | Clc1ccc(-c2csc(Nc3cc(-c4ccc(Cl)cc4)n(-c4nc(-c5ccc(Cl)cc5)cs4)n3)n2)cc1 | 12.5 µg | 100 µg | 41 mm | 36 mm | 38 mm | 35 mm | 200 µg | 20 mm | 25 mm | 100 µg | 29 mm | 29 mm | 35 mm | 32 mm | 31 mm | 34 mm | Ratio (Staphylococcus aureus [27]): 2; MFC (Aspergillus niger [21]): 100 µg; MIC (Staphylococcus aureus [22]): 6.25 µg; zone of inhibition at 50 µg/disc (Klebsiella pneumoniae [23]): 37 mm; zone of inhibition at 50 µg/disc (Pseudomonas aeruginosa [24]): 22 mm; MIC (Pseudomonas aeruginosa [25]): 50 µg; MFC (Penicillium chrysogenum [26]): 200 µg
